# Tests used:
# [1] = tested on: ACHN; experiment: Antiproliferative activity against human ACHN cells after 48 hrs; format: functional
# Outline: (§1)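 NCI 60-cell screen. Cells were grown in RPMI 1640 with 5% FBS and 2 mM L-glutamine, then plated at 5,000–40,000 cells/well according to doubling time and preincubated for 24 h at 37 °C in 5% CO2. Compounds were dissolved in DMSO at 400× the top final concentration and tested at five 10-fold dilutions from 10−4 to 10−8 M for 48 h. Growth was read spectrophotometrically; GI50 is 50% net protein reduction.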
# [2] = tested on: MDA-MB-435; experiment: Antiproliferative activity against human MDA-MB-435 cells after 48 hrs; format: functional; conditions: Homo sapiens, MDA-MB-435, 48 h; outline: as §1
# [3] = tested on: NCI-H23; experiment: Antiproliferative activity against human NCI-H23 cells after 48 hrs; format: functional; conditions: NCI-H23, 48 h; outline: as §1
# [4] = tested on: OVCAR-4; experiment: Antiproliferative activity against human OVCAR4 cells after 48 hrs; format: functional; conditions: OVCAR-4, 48 h; outline: as §1
# [5] = tested on: SF-539; experiment: Antiproliferative activity against human SF539 cells after 48 hrs; format: functional; conditions: SF-539, 48 h; outline: as §1
# [6] = tested on: SNB-75; experiment: Antiproliferative activity against human SNB75 cells after 48 hrs; format: functional; conditions: SNB-75, 48 h; outline: as §1
# [7] = tested on: Malme-3M; experiment: Antiproliferative activity against human MALME3M cells after 48 hrs; format: functional; outline: as §1
# [8] = tested on: OVCAR-5; experiment: Antiproliferative activity against human OVCAR5 cells after 48 hrs; format: functional; conditions: OVCAR-5, 48 h; outline: as §1
# [9] = tested on: SF-268; experiment: Antiproliferative activity against human SF268 cells after 48 hrs; format: functional; conditions: SF-268, 48 h; outline: as §1
# [10] = Antiproliferative activity against human […] cells after 48 hrs; format: functional; outline: as §1
# [11] = tested on: HCT-116; experiment: Antiproliferative activity against human HCT116 cells after 48 hrs; format: functional; conditions: HCT-116, 48 h; outline: as §1
# [12] = tested on: COLO 205; experiment: Antiproliferative activity against human COLO205 cells after 48 hrs; format: functional; conditions: COLO 205, 48 h; outline: as §1
# [13] = tested on: A549; experiment: Antiproliferative activity against human A549 cells after 48 hrs; format: functional; conditions: A549, 48 h; outline: as §1
# [14] = tested on: OVCAR-8; experiment: Antiproliferative activity against human OVCAR8 cells after 48 hrs; format: functional; conditions: OVCAR-8, 48 h; outline: as §1
# [15] = tested on: SW-620; experiment: Antiproliferative activity against human SW620 cells after 48 hrs; format: functional; conditions: SW-620, 48 h
# Outline: (§2)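 NCI 60-cell-line screen. Lines grown in RPMI 1640 with 5% fetal bovine serum and 2 mM L-glutamine, plated at 5,000–40,000 cells/well according to doubling time, left 24 h at 37 °C in 5% CO2. Drug stocks in DMSO at 400-fold the top final concentration. Five 10-fold dilutions, 10−4 to 10−8 M, incubated 48 h. Growth read spectrophotometrically as net protein; GI50 taken as 50% reduction.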
# [16] = tested on: NCI-H226; experiment: Antiproliferative activity against human NCI-H226 cells after 48 hrs; format: functional; conditions: NCI-H226, 48 h; outline: as §1
# [17] = tested on: Hs-578T; experiment: Antiproliferative activity against human HS578T cells after 48 hrs; format: functional; outline: as §1
# [18] = tested on: K562; experiment: Antiproliferative activity against human K562 cells after 48 hrs; format: functional; conditions: K562, 48 h; outline: as §1
# [19] = tested on: BT-549; experiment: Antiproliferative activity against human BT549 cells after 48 hrs; format: functional; conditions: BT-549, 48 h; outline: as §1
# [20] = tested on: CCRF-CEM; experiment: Antiproliferative activity against human CCRF-CEM cells after 48 hrs; format: functional; outline: as §1
# [21] = tested on: MCF7; experiment: Antiproliferative activity against human MCF7 cells after 48 hrs; format: functional, cell-based; conditions: MCF7, 48 h
# [22] = tested on: RXF 393; experiment: Antiproliferative activity against human RXF393 cells after 48 hrs; format: functional; conditions: RXF 393, 48 h; outline: as §1
# [23] = tested on: HCC 2998; experiment: Antiproliferative activity against human HCC2998 cells after 48 hrs; format: functional; conditions: HCC 2998, 48 h; outline: as §1
# [24] = tested on: NCI-H522; experiment: Antiproliferative activity against human NCI-H522 cells after 48 hrs; format: functional; conditions: NCI-H522, 48 h; outline: as §1
# [25] = tested on: U-251; experiment: Antiproliferative activity against human U251 cells after 48 hrs; format: functional; conditions: U-251, 48 h; outline: as §2
# [26] = tested on: RPMI-8226; experiment: Antiproliferative activity against human RPMI8226 cells after 48 hrs; format: functional; conditions: RPMI-8226, 48 h; outline: as §1
# [27] = tested on: OVCAR-3; experiment: Antiproliferative activity against human OVCAR-3 cells after 48 hrs; format: functional; conditions: OVCAR-3, 48 h; outline: as §1
# [28] = tested on: SK-MEL-5; experiment: Antiproliferative activity against human SKMEL5 cells after 48 hrs; format: functional; conditions: SK-MEL-5, 48 h; outline: as §1
# [29] = read-out: Log LC50 (the source's name) (converted)
smiles,measurement,setting,value
CCCCCCCCCCCCCCN[C@@H](CO)Cc1ccccc1,GI50,[1],1.7 µM
same,CC50,[1]; [29],5.89 µM
same,TGI,[1]; read-out: Log TGI (converted),3.16 µM
same,GI50,[2],1.74 µM
same,LC50,[2],5.62 µM
same,TGI,[2]; read-out: Log TGI (converted),3.16 µM
same,GI50,[3],2.09 µM
same,CC50,[3]; [29],9.77 µM
same,TGI,[3]; read-out: Log TGI (converted),4.47 µM
same,GI50,[4],1.91 µM
same,LC50,[4],6.31 µM
same,TGI,[4]; read-out: Log TGI (converted),3.47 µM
same,GI50,[5],1.7 µM
same,LC50,[5],6.76 µM
same,TGI,[5]; read-out: Log TGI (converted),3.39 µM
same,GI50,[6],2.19 µM
same,CC50,[6]; [29],14.1 µM
same,TGI,[6]; read-out: Log TGI (converted),4.79 µM
same,GI50,[7],2 µM
same,LC50,[7],6.31 µM
same,TGI,[7]; read-out: Log TGI (converted),3.55 µM
same,GI50,[8],2.4 µM
same,CC50,[8]; [29],15.8 µM
same,TGI,[8]; read-out: Log TGI (converted),5.5 µM
same,GI50,[9],1.78 µM
same,LC50,[9],7.08 µM
same,TGI,[9]; read-out: Log TGI (converted),3.55 µM
same,GI50,[10],4.68 µM
same,LC50,[10],45.7 µM
same,TGI,[10]; read-out: Log TGI (converted),17 µM
same,GI50,[11],2.04 µM
same,LC50,[11],6.76 µM
same,TGI,[11]; read-out: Log TGI (converted),3.72 µM
same,GI50,[12],1.66 µM
same,CC50,[12]; [29],6.03 µM
same,TGI,[12]; read-out: Log TGI (converted),3.16 µM
same,GI50,[13],2.04 µM
same,CC50,[13]; [29],26.3 µM
same,TGI,[13]; read-out: Log TGI (converted),4.68 µM
same,GI50,[14],1.91 µM
same,TGI,[14]; read-out: Log TGI (converted),3.8 µM
same,GI50,[15],2 µM
same,LC50 (concentration killing 50% of cells),[15],8.13 µM
same,TGI,[15]; read-out: Log TGI (converted),4.07 µM
same,GI50,[16],1.91 µM
same,TGI,[16]; read-out: Log TGI (converted),3.8 µM
same,GI50,[17],2.4 µM
same,LC50,[17],11 µM
same,TGI,[17]; read-out: Log TGI (converted),5.01 µM
same,GI50,[18],1.82 µM
same,LC50,[18],9.33 µM
same,TGI,[18]; read-out: Log TGI (converted),4.07 µM
same,LC50,[19],4.57 µM
same,TGI,[19]; read-out: Log TGI (converted),1.78 µM
same,GI50,[20],1.74 µM
same,CC50,[20]; [29],7.76 µM
same,TGI,[20]; read-out: Log TGI (converted),3.72 µM
same,GI50,[21],1.74 µM
same,LC50,[21],6.03 µM
same,TGI,[21]; read-out: Log TGI (converted),3.24 µM
same,GI50,[22],1.7 µM
same,CC50,[22]; [29],6.92 µM
same,TGI,[22]; read-out: Log TGI (converted),3.47 µM
same,GI50,[23],2.24 µM
same,CC50,[23]; [29],6.17 µM
same,TGI,[23]; read-out: Log TGI (converted),3.72 µM
same,GI50,[24],2.09 µM
same,TGI,[24]; read-out: Log TGI (converted),3.98 µM
same,GI50,[25],1.74 µM
same,TGI,[25]; read-out: Log TGI (converted),3.24 µM
same,GI50,[26],1.55 µM
same,CC50,[26]; [29],7.41 µM
same,TGI,[26]; read-out: Log TGI (converted),3.39 µM
same,GI50,[27],1.66 µM
same,LC50,[27],5.5 µM
same,TGI,[27]; read-out: Log TGI (converted),3.02 µM
same,GI50,[28],1.78 µM
same,CC50,[28]; [29],6.03 µM
same,TGI,[28]; read-out: Log TGI (converted),3.24 µM
